# According to ChEMBL document CHEMBL1135761, “Discovery of further pyrrolidine trans-lactams as inhibitors of human neutrophil elastase (HNE) with potential as development candidates and the crystal structure of HNE complexed with an inhibitor (GW475151)” (J Med Chem, 2002):
# System: not listed separately
# Assay: pharmacokinetic parameter volume of distribution (Vd) was reported in dog after intravenous administration
# Type: ADME, organism-based, Canis lupus familiaris
# Conditions: in vivo, read-out: Vd area
row,Vd [L/kg],Compound
1,3.5,CC(C)[C@@H]1C(=O)N(S(C)(=O)=O)[C@@H]2CCN(C(=O)/C=C/CN3CCCCC3)[C@H]21.Cl
2,3.5,CC(C)[C@@H]1C(=O)N(S(C)(=O)=O)[C@@H]2CCN(C(=O)C3CN(CC(C)(C)C)C3)[C@H]21.Cl

# System: not listed separately
# Assay: Oral bioavailability in dog
# Type: ADME, organism-based, Canis lupus familiaris
# Conditions: in vivo
row,bioavailability [%],Compound
1,100,CC(C)[C@@H]1C(=O)N(S(C)(=O)=O)[C@@H]2CCN(C(=O)/C=C/CN3CCCCC3)[C@H]21.Cl
2,90,CC(C)[C@@H]1C(=O)N(S(C)(=O)=O)[C@@H]2CCN(C(=O)C3CN(CC(C)(C)C)C3)[C@H]21.Cl

# System: not listed separately
# Assay: Oral bioavailability in rat
# Type: ADME, organism-based
# Conditions: in vivo
# Method in brief: (§1)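 Rats were dosed with the hydrochloride salt at 2 mg/kg intravenously and orally. Plasma pharmacokinetic parameters were derived from each route, and F was taken from the oral versus intravenous exposure. Some rat data were normalized from a 2.4 to a 2 mg/kg dose.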
row,bioavailability [%],Compound
1,60,CC(C)[C@@H]1C(=O)N(S(C)(=O)=O)[C@@H]2CCN(C(=O)/C=C/CN3CCCCC3)[C@H]21.Cl
2,45,CC(C)[C@@H]1C(=O)N(S(C)(=O)=O)[C@@H]2CCN(C(=O)C3CN(CC(C)(C)C)C3)[C@H]21.Cl

# System: not listed separately
# Assay: Pharmacokinetic parameter Tmax was reported in dog after oral administration
# Type: ADME, organism-based, Canis lupus familiaris
# Conditions: in vivo
row,Tmax [min],Compound
1,42,CC(C)[C@@H]1C(=O)N(S(C)(=O)=O)[C@@H]2CCN(C(=O)/C=C/CN3CCCCC3)[C@H]21.Cl
2,54,CC(C)[C@@H]1C(=O)N(S(C)(=O)=O)[C@@H]2CCN(C(=O)C3CN(CC(C)(C)C)C3)[C@H]21.Cl

# System: not listed separately
# Assay: pharmacokinetic parameter volume of distribution (Vd) was reported in rat after intravenous administration
# Type: ADME, organism-based
# Conditions: in vivo, read-out: Vd area
# Method in brief: as §1
row,Vd [L/kg],Compound
1,7.5,CC(C)[C@@H]1C(=O)N(S(C)(=O)=O)[C@@H]2CCN(C(=O)/C=C/CN3CCCCC3)[C@H]21.Cl
2,4.9,CC(C)[C@@H]1C(=O)N(S(C)(=O)=O)[C@@H]2CCN(C(=O)C3CN(CC(C)(C)C)C3)[C@H]21.Cl

# System: Canis familiaris
# Assay: pharmacokinetic parameter area under the curve (AUC) was reported in dog after intravenous administration
# Type: ADME, organism-based, Canis lupus familiaris
# Conditions: in vivo
row,AUC [ng·h/mL],Compound
1,405,CC(C)[C@@H]1C(=O)N(S(C)(=O)=O)[C@@H]2CCN(C(=O)/C=C/CN3CCCCC3)[C@H]21.Cl
2,488,CC(C)[C@@H]1C(=O)N(S(C)(=O)=O)[C@@H]2CCN(C(=O)C3CN(CC(C)(C)C)C3)[C@H]21.Cl

# System: Canis familiaris
# Assay: pharmacokinetic parameter area under the curve (AUC) was reported in dog after oral administration
# Type: ADME, organism-based, Canis lupus familiaris
# Conditions: in vivo
row,AUC [ng·h/mL],Compound
1,430,CC(C)[C@@H]1C(=O)N(S(C)(=O)=O)[C@@H]2CCN(C(=O)/C=C/CN3CCCCC3)[C@H]21.Cl
2,417,CC(C)[C@@H]1C(=O)N(S(C)(=O)=O)[C@@H]2CCN(C(=O)C3CN(CC(C)(C)C)C3)[C@H]21.Cl

# System: Rattus norvegicus
# Assay: pharmacokinetic parameter area under the curve (AUC) was reported in rat after intravenous administration
# Type: ADME, organism-based
# Conditions: in vivo
# Method in brief: as §1
row,AUC [ng·h/mL],Compound
1,424,CC(C)[C@@H]1C(=O)N(S(C)(=O)=O)[C@@H]2CCN(C(=O)/C=C/CN3CCCCC3)[C@H]21.Cl
2,482,CC(C)[C@@H]1C(=O)N(S(C)(=O)=O)[C@@H]2CCN(C(=O)C3CN(CC(C)(C)C)C3)[C@H]21.Cl

# System: Rattus norvegicus
# Assay: pharmacokinetic parameter area under the curve (AUC) was reported in rat after oral administration
# Type: ADME, organism-based
# Conditions: in vivo
# Method in brief: as §1
row,AUC [ng·h/mL],Compound
1,263,CC(C)[C@@H]1C(=O)N(S(C)(=O)=O)[C@@H]2CCN(C(=O)/C=C/CN3CCCCC3)[C@H]21.Cl
2,217,CC(C)[C@@H]1C(=O)N(S(C)(=O)=O)[C@@H]2CCN(C(=O)C3CN(CC(C)(C)C)C3)[C@H]21.Cl

# System: not listed separately
# Assay: half life was reported in dog after intravenous administration
# Type: ADME, organism-based, Canis lupus familiaris
# Conditions: in vivo
row,half-life [min],Compound
1,90,CC(C)[C@@H]1C(=O)N(S(C)(=O)=O)[C@@H]2CCN(C(=O)/C=C/CN3CCCCC3)[C@H]21.Cl
2,108,CC(C)[C@@H]1C(=O)N(S(C)(=O)=O)[C@@H]2CCN(C(=O)C3CN(CC(C)(C)C)C3)[C@H]21.Cl

# System: not listed separately
# Assay: half life was reported in dog after oral administration
# Type: ADME, organism-based, Canis lupus familiaris
# Conditions: in vivo
row,half-life [min],Compound
1,96,CC(C)[C@@H]1C(=O)N(S(C)(=O)=O)[C@@H]2CCN(C(=O)/C=C/CN3CCCCC3)[C@H]21.Cl
2,126,CC(C)[C@@H]1C(=O)N(S(C)(=O)=O)[C@@H]2CCN(C(=O)C3CN(CC(C)(C)C)C3)[C@H]21.Cl

# System: not listed separately
# Assay: half life was reported in rat after intravenous administration
# Type: ADME, organism-based
# Conditions: in vivo
# Method in brief: as §1
row,half-life [min],Compound
1,66,CC(C)[C@@H]1C(=O)N(S(C)(=O)=O)[C@@H]2CCN(C(=O)/C=C/CN3CCCCC3)[C@H]21.Cl
2,48,CC(C)[C@@H]1C(=O)N(S(C)(=O)=O)[C@@H]2CCN(C(=O)C3CN(CC(C)(C)C)C3)[C@H]21.Cl

# System: not listed separately
# Assay: half life was reported in rat after oral administration
# Type: ADME, organism-based
# Conditions: in vivo
# Method in brief: as §1
row,half-life [min],Compound
1,48,CC(C)[C@@H]1C(=O)N(S(C)(=O)=O)[C@@H]2CCN(C(=O)/C=C/CN3CCCCC3)[C@H]21.Cl
2,72,CC(C)[C@@H]1C(=O)N(S(C)(=O)=O)[C@@H]2CCN(C(=O)C3CN(CC(C)(C)C)C3)[C@H]21.Cl

# System: not listed separately
# Assay: Pharmacokinetic parameter Cmax was reported after in dog oral administration
# Type: ADME, organism-based, Canis lupus familiaris
# Parameters: route oral
# Conditions: in vivo
row,Cmax [ng/mL],Compound
1,152,CC(C)[C@@H]1C(=O)N(S(C)(=O)=O)[C@@H]2CCN(C(=O)/C=C/CN3CCCCC3)[C@H]21.Cl
2,130,CC(C)[C@@H]1C(=O)N(S(C)(=O)=O)[C@@H]2CCN(C(=O)C3CN(CC(C)(C)C)C3)[C@H]21.Cl

# System: not listed separately
# Assay: Pharmacokinetic parameter Cmax was reported after in rat oral administration
# Type: ADME, organism-based
# Parameters: route oral
# Conditions: in vivo
# Method in brief: as §1
row,Cmax [ng/mL],Compound
1,232,CC(C)[C@@H]1C(=O)N(S(C)(=O)=O)[C@@H]2CCN(C(=O)/C=C/CN3CCCCC3)[C@H]21.Cl
2,142,CC(C)[C@@H]1C(=O)N(S(C)(=O)=O)[C@@H]2CCN(C(=O)C3CN(CC(C)(C)C)C3)[C@H]21.Cl

# System: not listed separately
# Assay: Pharmacokinetic parameter Tmax was reported in rat after oral administration
# Type: ADME, organism-based
# Conditions: in vivo
# Method in brief: as §1
row,Tmax [min],Compound
1,30,CC(C)[C@@H]1C(=O)N(S(C)(=O)=O)[C@@H]2CCN(C(=O)/C=C/CN3CCCCC3)[C@H]21.Cl
2,45,CC(C)[C@@H]1C(=O)N(S(C)(=O)=O)[C@@H]2CCN(C(=O)C3CN(CC(C)(C)C)C3)[C@H]21.Cl

# Molecular target: T1, Cathepsin G (Homo sapiens, UniProt P08311)
# T1 sequence (P08311 whole entry): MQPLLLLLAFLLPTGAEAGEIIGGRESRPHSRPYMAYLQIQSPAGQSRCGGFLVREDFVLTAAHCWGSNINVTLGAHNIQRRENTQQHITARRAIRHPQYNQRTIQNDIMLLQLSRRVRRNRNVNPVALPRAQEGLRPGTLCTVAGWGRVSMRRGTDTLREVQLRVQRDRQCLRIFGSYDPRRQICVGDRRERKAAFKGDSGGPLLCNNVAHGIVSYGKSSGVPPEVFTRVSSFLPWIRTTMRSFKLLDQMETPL
# Assay: The compound was evaluated for its inhibitory activity against cathepsin G using selectivity assay
# Conditions: not given
row,IC50 [µM],Compound
1,> 100,CC(C)[C@@H]1C(=O)N(S(C)(=O)=O)[C@@H]2CCN(C(=O)/C=C/CN3CCCCC3)[C@H]21.Cl
2,> 100,CC(C)[C@@H]1C(=O)N(S(C)(=O)=O)[C@@H]2CCN(C(=O)C3CN(CC(C)(C)C)C3)[C@H]21.Cl

# Molecular target: Chymotrypsinogen A (Bos taurus, UniProt P00766)
# Assay: The compound was evaluated for its inhibitory activity against Chymotrypsinogen using selectivity assay
# Conditions: not given
# Method in brief: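 Selectivity counter-screen against chymotrypsin, run essentially per an earlier published protocol; inhibitor preincubated with enzyme for 15 min before activity read-out.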
row,IC50 [µM],Compound
1,31,CC(C)[C@@H]1C(=O)N(S(C)(=O)=O)[C@@H]2CCN(C(=O)C3CN(CC(C)(C)C)C3)[C@H]21.Cl

# Molecular target: Serine protease 1 (Homo sapiens, UniProt P07477)
# Assay: The compound was evaluated for its inhibitory activity against trypsin using selectivity assay
# Conditions: not given
# Sequence of Serine protease 1 (P07477 whole entry): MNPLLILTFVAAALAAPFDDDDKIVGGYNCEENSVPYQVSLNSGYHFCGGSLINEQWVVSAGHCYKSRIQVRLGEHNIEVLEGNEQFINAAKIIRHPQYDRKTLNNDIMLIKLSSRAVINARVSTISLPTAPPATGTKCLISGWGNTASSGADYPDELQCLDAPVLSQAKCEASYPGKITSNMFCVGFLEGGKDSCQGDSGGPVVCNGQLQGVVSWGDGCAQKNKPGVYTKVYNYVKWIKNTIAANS
row,IC50 [µM],Compound
1,> 100,CC(C)[C@@H]1C(=O)N(S(C)(=O)=O)[C@@H]2CCN(C(=O)/C=C/CN3CCCCC3)[C@H]21.Cl
2,> 100,CC(C)[C@@H]1C(=O)N(S(C)(=O)=O)[C@@H]2CCN(C(=O)C3CN(CC(C)(C)C)C3)[C@H]21.Cl

# System: not listed separately
# Assay: Pharmacokinetic parameter Tmax was reported in rat after intravenous administration
# Type: ADME, organism-based
# Conditions: in vivo
# Method in brief: as §1
row,Tmax [min],Compound
1,3,CC(C)[C@@H]1C(=O)N(S(C)(=O)=O)[C@@H]2CCN(C(=O)/C=C/CN3CCCCC3)[C@H]21.Cl
2,1.8,CC(C)[C@@H]1C(=O)N(S(C)(=O)=O)[C@@H]2CCN(C(=O)C3CN(CC(C)(C)C)C3)[C@H]21.Cl

# Molecular target: T2, Neutrophil elastase (Homo sapiens) (UniProt P08246)
# T2 sequence (whole entry): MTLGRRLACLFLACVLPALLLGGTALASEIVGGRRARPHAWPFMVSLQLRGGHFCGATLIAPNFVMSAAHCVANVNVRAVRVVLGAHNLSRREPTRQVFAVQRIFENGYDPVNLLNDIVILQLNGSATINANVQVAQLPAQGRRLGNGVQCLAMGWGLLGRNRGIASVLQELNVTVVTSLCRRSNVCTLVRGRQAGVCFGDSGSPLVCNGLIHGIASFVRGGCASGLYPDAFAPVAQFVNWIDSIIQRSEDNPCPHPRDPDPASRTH
# Conditions: Canis lupus familiaris; 2 mg/kg
row,inhibition [%],Compound
1,97,CC(C)[C@@H]1C(=O)N(S(C)(=O)=O)[C@@H]2CCN(C(=O)/C=C/CN3CCCCC3)[C@H]21.Cl
2,92,CC(C)[C@@H]1C(=O)N(S(C)(=O)=O)[C@@H]2CCN(C(=O)C3CN(CC(C)(C)C)C3)[C@H]21.Cl

# Molecular target: T2, Neutrophil elastase (Homo sapiens)
# Conditions: Canis lupus familiaris; Blood; 2 mg/kg
row,inhibition [%],Compound
1,100,CC(C)[C@@H]1C(=O)N(S(C)(=O)=O)[C@@H]2CCN(C(=O)/C=C/CN3CCCCC3)[C@H]21.Cl

# Molecular target: T2, Neutrophil elastase (Homo sapiens)
# Conditions: Canis lupus familiaris; Blood; 2 mg/kg
# Remark: another data set of the same source
row,inhibition [%],Compound
1,99,CC(C)[C@@H]1C(=O)N(S(C)(=O)=O)[C@@H]2CCN(C(=O)C3CN(CC(C)(C)C)C3)[C@H]21.Cl

# Molecular target: T2, Neutrophil elastase (Homo sapiens)
# Conditions: not given
row,k on [M⁻¹ s⁻¹],Compound
1,6630,CC(C)[C@@H]1C(=O)N(S(C)(=O)=O)[C@@H]2CCN(C(=O)/C=C/CN3CCCCC3)[C@H]21.Cl
2,6310,CC(C)[C@@H]1C(=O)N(S(C)(=O)=O)[C@@H]2CCN(C(=O)C3CN(CC(C)(C)C)C3)[C@H]21.Cl
